# From ChEMBL document CHEMBL5058577, “EUbOPEN Chemogenomics Library 2 (Multiplex)” (2022)
# System: U2OS
# Assay: Multiplex assay against U2OS
# Type: toxicity, cell-based
# Settings: human
# Outline: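 Live cells were stained at seeding with Hoechst33342, BioTracker Green Microtubule Cytoskeleton Dye, MitoTracker Red and Annexin V Alexa Fluor 680. Following compound addition, they were imaged on a CQ1 microscope at 37°C and 5% CO2 and gated by CellPathfinder machine learning into Hoechst high-intensity objects or normal cells, with normal cells split into healthy, pyknosed or fragmented nuclei and pyknosed cells into mitotic or apoptotic. Tubulin, mitochondrial-mass and membrane-permeability phenotypes are per cents of healthy-nucleus cells.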
# [1] = 12 h, 1 µM, compound concentration 1 uM, replicate 1
# [2] = 12 h, 1 µM, compound concentration 1 uM, replicate 2
# [3] = 12 h, 10 µM, compound concentration 10 uM, replicate 1
# [4] = 12 h, 10 µM, compound concentration 10 uM, replicate 2
# [5] = 24 h, 1 µM, compound concentration 1 uM, replicate 1
# [6] = 24 h, 1 µM, compound concentration 1 uM, replicate 2
# [7] = 24 h, 10 µM, compound concentration 10 uM, replicate 1
# [8] = 24 h, 10 µM, compound concentration 10 uM, replicate 2
# [9] = 48 h, 1 µM, compound concentration 1 uM, replicate 1
# [10] = 48 h, 1 µM, compound concentration 1 uM, replicate 2
# [11] = 48 h, 10 µM, compound concentration 10 uM, replicate 1
# [12] = 48 h, 10 µM, compound concentration 10 uM, replicate 2
smiles,measurement,setting,value
Cc1ccc(OCC(O)C(C)NC(C)C)c2c1CCC2.Cl (stereo unspecified),Population Apoptotic (%),[1],63%
same,Population Fragmented Nuclei (%),[1],19%
same,Population Healthy Nuclei (%),[1],66%
same,Population Hoechst High Intensity Objects (%),[1],2%
same,Population Membrane Permeable-Phenotype (%),[1],8%
same,Population Mitochondria Different-Phenotype (%),[1],3%
same,Population Mitotic Cells (%),[1],36%
same,Population Normal (%),[1],97%
same,Population Pyknosed Nuclei (%),[1],13%
same,Population Tubulin-Different-Phenotype (%),[1],4%
same,Total Cell Count,[1],222
same,Population Apoptotic (%),[2],90%
same,Population Fragmented Nuclei (%),[2],11%
same,Population Healthy Nuclei (%),[2],79%
same,Population Hoechst High Intensity Objects (%),[2],1%
same,Population Membrane Permeable-Phenotype (%),[2],7%
same,Population Mitochondria Different-Phenotype (%),[2],2%
same,Population Mitotic Cells (%),[2],9%
same,Population Normal (%),[2],98%
same,Population Pyknosed Nuclei (%),[2],8%
same,Population Tubulin-Different-Phenotype (%),[2],2%
same,Total Cell Count,[2],129
same,Population Apoptotic (%),[3],61%
same,Population Fragmented Nuclei (%),[3],30%
same,Population Healthy Nuclei (%),[3],52%
same,Population Hoechst High Intensity Objects (%),[3],5%
same,Population Membrane Permeable-Phenotype (%),[3],14%
same,Population Mitochondria Different-Phenotype (%),[3],17%
same,Population Mitotic Cells (%),[3],38%
same,Population Normal (%),[3],94%
same,Population Pyknosed Nuclei (%),[3],16%
same,Population Tubulin-Different-Phenotype (%),[3],8%
same,Total Cell Count,[3],215
same,Population Apoptotic (%),[4],80%
same,Population Fragmented Nuclei (%),[4],11%
same,Population Healthy Nuclei (%),[4],81%
same,Population Hoechst High Intensity Objects (%),[4],0%
same,Population Membrane Permeable-Phenotype (%),[4],9%
same,Population Mitochondria Different-Phenotype (%),[4],22%
same,Population Mitotic Cells (%),[4],20%
same,Population Normal (%),[4],99%
same,Population Pyknosed Nuclei (%),[4],7%
same,Population Tubulin-Different-Phenotype (%),[4],9%
same,Total Cell Count,[4],137
same,Population Apoptotic (%),[5],88%
same,Population Fragmented Nuclei (%),[5],14%
same,Population Healthy Nuclei (%),[5],75%
same,Population Hoechst High Intensity Objects (%),[5],0%
same,Population Membrane Permeable-Phenotype (%),[5],5%
same,Population Mitochondria Different-Phenotype (%),[5],3%
same,Population Mitotic Cells (%),[5],11%
same,Population Normal (%),[5],100%
same,Population Pyknosed Nuclei (%),[5],10%
same,Population Tubulin-Different-Phenotype (%),[5],4%
same,Total Cell Count,[5],255
same,Population Apoptotic (%),[6],93%
same,Population Fragmented Nuclei (%),[6],15%
same,Population Healthy Nuclei (%),[6],73%
same,Population Hoechst High Intensity Objects (%),[6],1%
same,Population Membrane Permeable-Phenotype (%),[6],3%
same,Population Mitochondria Different-Phenotype (%),[6],5%
same,Population Mitotic Cells (%),[6],6%
same,Population Normal (%),[6],98%
same,Population Tubulin-Different-Phenotype (%),[6],0%
same,Total Cell Count,[6],155
same,Population Apoptotic (%),[7],82%
same,Population Fragmented Nuclei (%),[7],26%
same,Population Healthy Nuclei (%),[7],56%
same,Population Hoechst High Intensity Objects (%),[7],3%
same,Population Membrane Permeable-Phenotype (%),[7],10%
same,Population Mitochondria Different-Phenotype (%),[7],17%
same,Population Mitotic Cells (%),[7],17%
same,Population Normal (%),[7],96%
same,Population Pyknosed Nuclei (%),[7],17%
same,Population Tubulin-Different-Phenotype (%),[7],4%
same,Total Cell Count,[7],230
same,Population Apoptotic (%),[8],92%
same,Population Fragmented Nuclei (%),[8],14%
same,Population Healthy Nuclei (%),[8],77%
same,Population Hoechst High Intensity Objects (%),[8],2%
same,Population Membrane Permeable-Phenotype (%),[8],12%
same,Population Mitochondria Different-Phenotype (%),[8],11%
same,Population Mitotic Cells (%),[8],7%
same,Population Normal (%),[8],97%
same,Population Pyknosed Nuclei (%),[8],8%
same,Population Tubulin-Different-Phenotype (%),[8],6%
same,Total Cell Count,[8],172
same,Population Apoptotic (%),[9],88%
same,Population Fragmented Nuclei (%),[9],14%
same,Population Healthy Nuclei (%),[9],73%
same,Population Hoechst High Intensity Objects (%),[9],0%
same,Population Membrane Permeable-Phenotype (%),[9],6%
same,Population Mitochondria Different-Phenotype (%),[9],4%
same,Population Mitotic Cells (%),[9],11%
same,Population Normal (%),[9],99%
same,Population Pyknosed Nuclei (%),[9],12%
same,Population Tubulin-Different-Phenotype (%),[9],3%
same,Total Cell Count,[9],377
same,Population Apoptotic (%),[10],80%
same,Population Fragmented Nuclei (%),[10],20%
same,Population Healthy Nuclei (%),[10],69%
same,Population Hoechst High Intensity Objects (%),[10],2%
same,Population Membrane Permeable-Phenotype (%),[10],5%
same,Population Mitochondria Different-Phenotype (%),[10],3%
same,Population Mitotic Cells (%),[10],20%
same,Population Normal (%),[10],97%
same,Population Pyknosed Nuclei (%),[10],10%
same,Population Tubulin-Different-Phenotype (%),[10],2%
same,Total Cell Count,[10],202
same,Population Apoptotic (%),[11],82%
same,Population Fragmented Nuclei (%),[11],23%
same,Population Healthy Nuclei (%),[11],63%
same,Population Hoechst High Intensity Objects (%),[11],4%
same,Population Membrane Permeable-Phenotype (%),[11],12%
same,Population Mitochondria Different-Phenotype (%),[11],12%
same,Population Mitotic Cells (%),[11],17%
same,Population Normal (%),[11],95%
same,Population Pyknosed Nuclei (%),[11],13%
same,Population Tubulin-Different-Phenotype (%),[11],6%
same,Total Cell Count,[11],306
same,Population Apoptotic (%),[12],77%
same,Population Fragmented Nuclei (%),[12],15%
same,Population Healthy Nuclei (%),[12],73%
same,Population Hoechst High Intensity Objects (%),[12],0%
same,Population Membrane Permeable-Phenotype (%),[12],7%
same,Population Mitochondria Different-Phenotype (%),[12],4%
same,Population Mitotic Cells (%),[12],22%
same,Population Normal (%),[12],99%
same,Population Pyknosed Nuclei (%),[12],11%
same,Population Tubulin-Different-Phenotype (%),[12],3%
same,Total Cell Count,[12],246
